Reference: article PMC6217529 (ACS Omega, 2018)
“Also recorded” adds a separate entry of the source.

Key:
mice [1] = assay: Edema inducing activity in mice foot pads; format: in vivo; settings: up to 100 μg
platelets (PRP) = assay: Epinephrine-induced platelet aggregation in PRP; format: cell-based, human; settings: agonist epinephrine
Method in brief: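 Platelet-rich plasma (PRP) and platelet-poor plasma (PPP) were prepared from fresh blood of healthy human donors, and PRP was adjusted with PPP to 3.1 × 10^8 platelets/mL at 37 °C. PRP was pre-incubated with test compound (10, 20 or 30 μg) in a 0.25 mL reaction volume. Aggregation was started with 5 μM epinephrine and traced on a dual-channel optical lumi-aggregometer. Inhibition % was plotted against dose, from three independent experiments.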

mice [2] = assay: Hemorrhagic activity in mice, intradermal; format: in vivo; settings: up to 100 μg

| hemorrhage in experimental mice (in words) (mice [2]) | Compound | edema in experimental mice (in words) (mice [1]) | ability to inhibit epinephrine-induced platelet aggregation (in words) (platelets (PRP)) |
| --- | --- | --- | --- |
| anti-hemorrhagic | Cn1c(-c2ccc(Br)s2)nc2cc(-c3nnc(-c4cc(-c5ccc(Cl)cc5Cl)nc5ccccc45)o3)ccc21 [8d, 2-(2-(5-Bromothiophen-2-yl)-1-methyl-1H-benzo[d]imidazol-5-yl)-5-(2-(2,4-dichlorophenyl)quinolin-4-yl)-1,3,4-oxadiazole] | anti-edema; also recorded: active in preventing hemorrhage and edema | but not the 8d sample |
| anti-hemorrhagic | Cn1c(-c2ccc(Br)s2)nc2cc(-c3nnc(-c4cc(-c5cc(F)cc(F)c5)nc5ccccc45)o3)ccc21 [8a, 2-(2-(5-Bromothiophen-2-yl)-1-methyl-1H-benzo[d]imidazol-5-yl)-5-(2-(3,5-difluorophenyl)quinolin-4-yl)-1,3,4-oxadiazole] | anti-edema; also recorded: active in preventing hemorrhage and edema | able to inhibit the epinephrine-induced platelet aggregation |
